Test results as given in ChEMBL document CHEMBL3232793, “Fused heterocyclic compounds bearing bridgehead nitrogen as potent HIV-1 NNRTIs. Part 1: design, synthesis and biological evaluation of novel 5,7-disubstituted pyrazolo[1,5-a]pyrimidine derivatives” (Bioorg Med Chem, 2014).

Experiments:
[1] = target: Human immunodeficiency virus type 1 reverse transcriptase (Human immunodeficiency virus 1, UniProt Q72547); test: Inhibition of recombinant HIV1 reverse transcriptase assessed as inhibition of biotin-dUTP incorporation in to poly [A] x oligo[dT]15 by ELISA
Procedure, shortened: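 Colorimetric kit (Roche) ELISA. Homopolymer template/primer bound to the microplate, with biotin-dUTP as the labelled nucleotide and 4 ng recombinant HIV-1 RT per well. Compounds tested at several concentrations.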

[2] = system: Human immunodeficiency virus 1; test: Antiviral activity against NNRTI-resistant HIV1 harboring K103N mutant infected in human Hela-JC53 cells assessed as inhibition of viral replication by luciferase reporter gene assay relative wild type HIV1; assay type: functional
[3] = system: Human immunodeficiency virus 1; test: Antiviral activity against wild type HIV1 infected in human Hela-JC53 cells assessed as inhibition of viral replication by luciferase reporter gene assay; assay type: functional, organism-based; conditions: Human immunodeficiency virus 1, Hela-JC53
[4] = Selectivity index, ratio of compound activity for human HeLa cells to EC50 for wild type HIV1; assay type: toxicity, cell-based; conditions: read-out: Selectivity Index
[5] = system: Human immunodeficiency virus 1; test: Antiviral activity against NNRTI-resistant HIV1 harboring Y181C mutant infected in human Hela-JC53 cells assessed as inhibition of viral replication by luciferase reporter gene assay relative wild type HIV1; assay type: functional
[6] = Cytotoxicity against human MT4 cells assessed as cell viability by MTT assay; assay type: cell-based
Procedure, shortened: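 Mock-infected MT-4 cells at 6 × 10⁵ cells/mL, run in parallel triplicate wells with the infected series. Compounds given as serial five-fold dilutions. MTT viability read spectrophotometrically at day 5.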

[7] = Selectivity index, ratio of CC50 for human MT4 cells to EC50 for HIV1 3B; assay type: toxicity, cell-based; conditions: read-out: Ratio CC50/EC50
Procedure, shortened: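 Selectivity index = CC50 (mock-infected MT-4 cells) / EC50 (IIIB or ROD protection). Both values come from the same 5-day MTT assay run in parallel triplicate wells.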

[8] = system: Human immunodeficiency virus 2; test: Antiviral activity against HIV2 ROD infected in human MT4 cells assessed as virus-induced cytopathic effect by MTT assay; assay type: functional, organism-based; conditions: Human immunodeficiency virus 2, ISOLATE ROD
Procedure, shortened: (§1)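 MT-4 cells, resuspended at 6 × 10⁵ cells/mL, infected with HIV-1 IIIB or HIV-2 ROD at 100–300 CCID50. Compounds added at assay start as serial five-fold dilutions in triplicate wells. Viability read spectrophotometrically by MTT 5 days after infection.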

[9] = system: Human immunodeficiency virus 1; test: Antiviral activity against HIV1 3B infected in human MT4 cells assessed as virus-induced cytopathic effect by MTT assay; assay type: functional, organism-based; conditions: Human immunodeficiency virus 1, 3B; procedure, shortened: as §1

`Cc1cc(C)c(Oc2cc(Nc3ccc(C#N)cc3)nc3ccnn23)c(C)c1` gave an IC50 [1] of 2260 nM.

For `Cc1cc(C#N)cc(C)c1Oc1nc(Nc2ccc(C#N)cc2)nc2[nH]ccc12`, the “fold change (FC)” value [2] was 11, the EC50 [3] was 0.9 nM and the selectivity ratio [4] was > 50000. The “fold change (FC)” value [5] was 11.

With `Cc1cc(C#N)cc(C)c1Oc1nc(Nc2ccc(C#N)cc2)nc2cc[nH]c12` the “fold change (FC)” value [2] was 3.8, the EC50 [3] was 0.8 nM and the selectivity ratio [4] was > 50000. For the same molecule, the “fold change (FC)” value [5] was 3.8.

In the case of `CC(C)Nc1cccnc1N1CCN(C(=O)c2cc3cc(NS(C)(=O)=O)ccc3[nH]2)CC1` [DELAVIRDINE], the CC50 [6] is reported as > 43.8 µM and the selectivity ratio [7] is reported as > 277.

With `Cc1cc(C#N)cc(C)c1Oc1nc(Nc2ccc(C#N)cc2)nc(N)c1Br` [ETRAVIRINE] the CC50 [6] was > 4.6 µM and the EC50 [8] was 11 nM.

In the case of `Cc1ccnc2c1NC(=O)c1cccnc1N2C1CC1` [NEVIRAPINE], the CC50 [6] is reported as > 15 µM and the EC50 [9] is reported as 170 nM.
